Experimental data from ChEMBL document CHEMBL2406966, “Structure and Property Based Design of Pyrazolo[1,5-a]pyrimidine Inhibitors of CK2 Kinase with Activity in Vivo” (ACS Med Chem Lett, 2013).
Values after ≈ are worked out from the molar mass of the structure shown. Active and inactive are the calls of the source. The calls are words filed in the database; no cut-off is given here.

Assays:
[1] = target: Homeodomain-interacting protein kinase 1 (Homo sapiens) (UniProt Q86Z02); assay: Inhibition of Hipk-1 (unknown origin) assessed as residual activity at 0.1 uM/L relative to control
How it was run: (§1)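 KINOMEscan competition binding panel measuring displacement of an immobilized, active-site-directed ligand. Test concentration was 0.1 μM/L. Read-out was residual activity as % of DMSO control.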

[2] = target: T1, Dual specificity tyrosine-phosphorylation-regulated kinase 2 (Homo sapiens) (UniProt Q92630); assay: Inhibition of Dyrk-2 (unknown origin) assessed as residual activity at 0.1 uM/L relative to control; how it was run: as §1
T1 sequence (whole entry): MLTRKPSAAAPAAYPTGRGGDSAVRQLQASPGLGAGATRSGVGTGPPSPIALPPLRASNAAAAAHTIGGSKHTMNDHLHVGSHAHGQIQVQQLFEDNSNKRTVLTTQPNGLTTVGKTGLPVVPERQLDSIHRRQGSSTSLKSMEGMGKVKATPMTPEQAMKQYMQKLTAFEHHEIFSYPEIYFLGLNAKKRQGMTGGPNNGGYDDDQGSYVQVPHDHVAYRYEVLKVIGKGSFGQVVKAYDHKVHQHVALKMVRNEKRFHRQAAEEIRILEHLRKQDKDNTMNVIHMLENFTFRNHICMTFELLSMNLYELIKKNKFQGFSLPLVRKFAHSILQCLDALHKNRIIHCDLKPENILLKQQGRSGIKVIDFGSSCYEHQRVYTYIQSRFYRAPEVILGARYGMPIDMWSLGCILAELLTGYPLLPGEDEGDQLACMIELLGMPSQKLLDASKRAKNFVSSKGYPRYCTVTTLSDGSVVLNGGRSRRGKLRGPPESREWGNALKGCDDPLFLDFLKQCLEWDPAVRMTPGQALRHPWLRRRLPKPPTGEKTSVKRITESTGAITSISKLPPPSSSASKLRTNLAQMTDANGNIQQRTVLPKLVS

[3] = Antitumor activity against human DLD2 cells xenografted in mouse assessed as tumor growth inhibition at 10 mg/kg, po qd after 14 days relative to control; assay type: functional; details: DLD2, 336 h, read-out: TGI
[4] = target: Death-associated protein kinase 1 (Homo sapiens) (UniProt P53355); assay: Inhibition of Dapk-1 (unknown origin) assessed as residual activity at 0.1 uM/L relative to control; how it was run: as §1
Mus musculus [5] = assay: In vivo inhibition of CK2 in human DLD2 cells xenografted in mouse assessed as inhibition of AKT phosphorylation at Ser129 at 10 mg/kg, po measured up to 24 hrs by ELISA; assay type: functional, organism-based; set-up: dose 10 mg/kg
How it was run: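 DLD-1 AKT1-overexpressing xenograft mice received a single oral dose of 10 mg/kg. pAKT S129 in tumour cell lysates was quantified by ELISA over time and plotted against plasma drug concentration.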

[6] = target: Homeodomain-interacting protein kinase 3 (Homo sapiens) (UniProt Q9H422); assay: Inhibition of Hipk-3 (unknown origin) assessed as residual activity at 0.1 uM/L relative to control; how it was run: as §1
[7] = target: Dual specificity tyrosine-phosphorylation-regulated kinase 1A (Homo sapiens) (UniProt Q13627); assay: Inhibition of Dyrk-1 (unknown origin) assessed as residual activity at 0.1 uM/L relative to control; how it was run: as §1
HCT-116 = assay: Growth inhibition of human HCT116 cells after 72 hrs by Alamar blue assay; assay type: functional; details: HCT-116, 72 h
[8] = target: Death-associated protein kinase 2 (Homo sapiens) (UniProt Q9UIK4); assay: Inhibition of Dapk-2 (unknown origin) assessed as residual activity at 0.1 uM/L relative to control; how it was run: as §1
[9] = target: Serine/threonine-protein kinase pim-3 (Homo sapiens, UniProt Q86V86); assay: Inhibition of PIM3 (unknown origin)
[10] = Antitumor activity against human DLD2 cells xenografted in mouse assessed as tumor growth inhibition at 5 mg/kg, po bid after 14 days relative to control; assay type: functional; details: DLD2, 336 h, read-out: TGI
[11] = Fraction unbound in human plasma at 10 uM by equilibrium dialysis method; assay type: ADME, cell-free
Mus musculus [12] = assay: In vivo inhibition of CK2 in human DLD2 cells xenografted in mouse assessed as inhibition of AKT phosphorylation at Ser129 at 10 mg/kg, po measured at 3 to 8 hrs by Western blot analysis; assay type: functional, organism-based; set-up: dose 10 mg/kg
How it was run: (§2)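 Mice bearing DLD-1 xenografts overexpressing AKT1 received a single oral dose (10 or 12.5 mg/kg). Tumour cell lysates were taken at 3, 8 and 24 h post-dose and probed for pAKT S129 by Western blot.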

[13] = target: T2, Dual specificity tyrosine-phosphorylation-regulated kinase 3 (Homo sapiens, UniProt O43781); assay: Inhibition of Dyrk-3 (unknown origin)
T2 sequence (O43781 whole entry): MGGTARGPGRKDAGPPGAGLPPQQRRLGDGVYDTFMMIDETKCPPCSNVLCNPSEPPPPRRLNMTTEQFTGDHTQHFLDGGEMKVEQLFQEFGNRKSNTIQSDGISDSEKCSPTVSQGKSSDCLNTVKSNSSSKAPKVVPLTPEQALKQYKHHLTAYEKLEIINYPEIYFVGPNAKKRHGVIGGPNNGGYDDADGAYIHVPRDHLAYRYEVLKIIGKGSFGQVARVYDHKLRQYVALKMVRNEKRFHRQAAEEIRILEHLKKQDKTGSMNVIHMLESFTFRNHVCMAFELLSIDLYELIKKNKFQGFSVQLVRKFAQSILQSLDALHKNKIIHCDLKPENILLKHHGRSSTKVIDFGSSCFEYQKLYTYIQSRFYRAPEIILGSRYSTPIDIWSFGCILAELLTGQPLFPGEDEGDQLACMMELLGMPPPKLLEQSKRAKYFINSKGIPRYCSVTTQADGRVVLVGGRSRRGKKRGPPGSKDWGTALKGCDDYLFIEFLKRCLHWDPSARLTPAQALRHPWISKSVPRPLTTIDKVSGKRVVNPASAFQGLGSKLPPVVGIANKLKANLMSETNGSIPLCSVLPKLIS

physchem = details: octanol/water, pH 7.4
[14] = Intrinsic clearance in rat liver microsomes; assay type: ADME, Microsome; details: read-out: CLH
How it was run: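 Incubation with rat liver microsomes; intrinsic clearance reported in μL/min/mg.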

[15] = target: Death-associated protein kinase 3 (Homo sapiens) (UniProt O43293); assay: Inhibition of Dapk-3 (unknown origin) assessed as residual activity at 0.1 uM/L relative to control
How it was run: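 Kinome-wide competition binding panel: measures the compound's ability to compete with an immobilized, active-site-directed ligand for kinase binding. Inhibitor tested at 0.1 μM/L. Read-out is residual activity as a percentage of the DMSO control.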

[16] = Aqueous solubility of the compound in phosphate buffer at pH 7.4 after 24 hrs; assay type: physicochemical
[17] = target: Cyclin-dependent kinase 2 (Homo sapiens, UniProt P24941); assay: Inhibition of CDK2 (unknown origin)
Mus musculus [18] = assay: In vivo inhibition of CK2 in human DLD2 cells xenografted in mouse assessed as inhibition of AKT phosphorylation at Ser129 at 10 mg/kg, po measured at 24 hrs by Western blot analysis; assay type: functional, organism-based; set-up: dose 10 mg/kg; how it was run: as §2
[19] = target: Glycogen synthase kinase-3 beta (Homo sapiens, UniProt P49841); assay: Inhibition of GSK3beta (unknown origin)
[20] = target: Homeodomain-interacting protein kinase 2 (Homo sapiens, UniProt Q9H2X6); assay: Inhibition of Hipk-2 (unknown origin)
[21] = Plasma half life in rat at 10 mg/kg, po; assay type: ADME, organism-based; set-up: dose 10 mg/kg, route oral
How it was run: (§3)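 Rats were given a single oral dose of 10 mg/kg. Plasma pharmacokinetics yielded bioavailability (F, %), half-life (h) and clearance (mL/min/kg).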

cells = details: Homo sapiens, HCT-116
[22] = Inhibition of casein kinase-2 (unknown origin); set-up: species or system Homo sapiens
How it was run: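 Recombinant human full-length CK2α phosphorylating a synthetic peptide substrate, run at Km ATP concentration.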

[23] = Cmax in po dosed rat; assay type: ADME, organism-based; set-up: route oral; details: in vivo
MDR1 [24] = assay: Efflux ratio of apparent permeability across apical to basolateral side in porcine LLC cells expressing MDR1; assay type: ADME, cell-based, Sus scrofa; details: pig, LLC-PK1
How it was run: (§4)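 MDR1-expressing LLCK cell monolayers. Apical-to-basolateral apparent permeability (Papp) measured in cm/s; efflux ratio also determined.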

[25] = target: Casein kinase II subunit alpha (Homo sapiens, UniProt P68400); assay: Inhibition of N-terminal His6X-tagged recombinant human full length casein kinase-2alpha expressed in SF21 cells using BODIPY-FL-RRRDDDSDDD-CONH2 as substrate preincubated for 20 mins measured after 90 mins by mobility shift assay
MDR1 [26] = assay: Apparent permeability across apical to basolateral side in porcine LLC cells expressing MDR1; assay type: ADME, cell-based, Sus scrofa; details: pig, LLC-PK1; how it was run: as §4
[27] = Clearance in rat at 10 mg/kg, po; assay type: ADME, organism-based; set-up: dose 10 mg/kg, route oral; details: in vivo; how it was run: as §3
[28] = target: Voltage-gated inwardly rectifying potassium channel KCNH2 (Homo sapiens, UniProt Q12809); assay: Binding affinity to human ERG expressed in CHO cells by IonWorks assay
[29] = Oral bioavailability in rat at 10 mg/kg; assay type: ADME, organism-based; details: in vivo; how it was run: as §3

Casein kinase II subunit alpha, sequence (P68400 whole entry): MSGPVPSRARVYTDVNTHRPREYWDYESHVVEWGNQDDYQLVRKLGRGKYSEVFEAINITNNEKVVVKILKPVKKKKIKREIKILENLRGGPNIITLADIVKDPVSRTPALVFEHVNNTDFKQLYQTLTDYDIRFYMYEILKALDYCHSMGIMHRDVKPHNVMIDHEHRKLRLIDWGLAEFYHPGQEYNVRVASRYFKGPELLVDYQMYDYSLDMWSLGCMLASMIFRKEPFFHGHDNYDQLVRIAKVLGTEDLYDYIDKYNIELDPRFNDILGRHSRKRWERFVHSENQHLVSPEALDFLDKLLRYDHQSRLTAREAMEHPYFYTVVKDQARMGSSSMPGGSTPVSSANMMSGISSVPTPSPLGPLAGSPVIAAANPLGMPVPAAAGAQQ
Death-associated protein kinase 2 (Homo sapiens), sequence (Q9UIK4 whole entry, looked up): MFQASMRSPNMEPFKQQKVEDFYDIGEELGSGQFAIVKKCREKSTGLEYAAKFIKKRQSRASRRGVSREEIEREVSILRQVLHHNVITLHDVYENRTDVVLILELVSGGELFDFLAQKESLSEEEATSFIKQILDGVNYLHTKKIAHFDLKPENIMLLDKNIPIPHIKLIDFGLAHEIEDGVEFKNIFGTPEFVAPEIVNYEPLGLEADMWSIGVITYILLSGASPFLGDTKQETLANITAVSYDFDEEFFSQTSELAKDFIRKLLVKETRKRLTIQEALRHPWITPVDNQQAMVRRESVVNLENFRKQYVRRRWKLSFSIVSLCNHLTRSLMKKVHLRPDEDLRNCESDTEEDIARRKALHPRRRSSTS
Homeodomain-interacting protein kinase 3 (Homo sapiens), sequence (Q9H422 whole entry, looked up): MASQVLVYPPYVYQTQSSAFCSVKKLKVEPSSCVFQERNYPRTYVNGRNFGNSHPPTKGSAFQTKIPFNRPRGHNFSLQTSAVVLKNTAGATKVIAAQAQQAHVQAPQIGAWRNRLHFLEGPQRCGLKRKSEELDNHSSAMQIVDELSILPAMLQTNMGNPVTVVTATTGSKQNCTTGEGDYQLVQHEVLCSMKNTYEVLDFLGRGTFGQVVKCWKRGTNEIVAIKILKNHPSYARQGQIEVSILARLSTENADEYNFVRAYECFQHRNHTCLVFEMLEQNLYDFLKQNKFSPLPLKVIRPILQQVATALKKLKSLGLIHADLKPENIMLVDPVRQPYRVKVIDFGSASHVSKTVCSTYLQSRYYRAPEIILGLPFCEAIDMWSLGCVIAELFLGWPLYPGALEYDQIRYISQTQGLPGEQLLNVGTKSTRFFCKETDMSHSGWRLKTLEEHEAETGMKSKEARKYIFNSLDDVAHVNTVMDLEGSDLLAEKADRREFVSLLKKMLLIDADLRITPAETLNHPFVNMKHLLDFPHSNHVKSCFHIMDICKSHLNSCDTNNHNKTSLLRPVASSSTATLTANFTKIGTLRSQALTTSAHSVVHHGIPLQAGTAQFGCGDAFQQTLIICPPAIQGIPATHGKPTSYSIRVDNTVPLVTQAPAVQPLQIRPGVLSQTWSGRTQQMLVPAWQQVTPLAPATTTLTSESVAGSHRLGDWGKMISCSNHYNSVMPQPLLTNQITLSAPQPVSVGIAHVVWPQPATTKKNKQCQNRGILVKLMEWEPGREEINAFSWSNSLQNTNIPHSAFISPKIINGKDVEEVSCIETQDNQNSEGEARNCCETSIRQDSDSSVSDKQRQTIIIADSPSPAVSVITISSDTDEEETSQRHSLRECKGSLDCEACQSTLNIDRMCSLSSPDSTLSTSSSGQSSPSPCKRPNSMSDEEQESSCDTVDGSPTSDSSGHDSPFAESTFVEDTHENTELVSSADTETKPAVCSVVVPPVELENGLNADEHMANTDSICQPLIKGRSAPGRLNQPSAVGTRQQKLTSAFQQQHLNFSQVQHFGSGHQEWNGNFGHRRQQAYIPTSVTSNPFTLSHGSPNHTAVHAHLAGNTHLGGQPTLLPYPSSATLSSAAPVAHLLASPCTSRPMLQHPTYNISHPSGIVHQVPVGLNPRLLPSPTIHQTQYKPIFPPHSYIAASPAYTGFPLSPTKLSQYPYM
Death-associated protein kinase 3 (Homo sapiens), sequence (O43293 whole entry, looked up): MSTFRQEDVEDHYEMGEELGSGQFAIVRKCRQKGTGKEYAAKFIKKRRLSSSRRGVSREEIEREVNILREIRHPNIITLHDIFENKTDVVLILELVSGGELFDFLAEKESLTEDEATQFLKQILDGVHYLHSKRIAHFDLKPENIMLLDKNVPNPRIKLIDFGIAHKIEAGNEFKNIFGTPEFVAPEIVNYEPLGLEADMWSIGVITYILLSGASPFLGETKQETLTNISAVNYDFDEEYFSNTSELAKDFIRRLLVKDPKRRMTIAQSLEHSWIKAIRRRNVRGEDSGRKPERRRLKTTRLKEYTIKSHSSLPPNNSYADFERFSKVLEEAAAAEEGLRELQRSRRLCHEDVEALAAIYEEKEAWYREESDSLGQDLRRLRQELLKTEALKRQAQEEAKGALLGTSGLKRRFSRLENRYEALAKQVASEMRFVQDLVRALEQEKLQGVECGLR
Homeodomain-interacting protein kinase 1 (Homo sapiens), sequence (Q86Z02 whole entry, looked up): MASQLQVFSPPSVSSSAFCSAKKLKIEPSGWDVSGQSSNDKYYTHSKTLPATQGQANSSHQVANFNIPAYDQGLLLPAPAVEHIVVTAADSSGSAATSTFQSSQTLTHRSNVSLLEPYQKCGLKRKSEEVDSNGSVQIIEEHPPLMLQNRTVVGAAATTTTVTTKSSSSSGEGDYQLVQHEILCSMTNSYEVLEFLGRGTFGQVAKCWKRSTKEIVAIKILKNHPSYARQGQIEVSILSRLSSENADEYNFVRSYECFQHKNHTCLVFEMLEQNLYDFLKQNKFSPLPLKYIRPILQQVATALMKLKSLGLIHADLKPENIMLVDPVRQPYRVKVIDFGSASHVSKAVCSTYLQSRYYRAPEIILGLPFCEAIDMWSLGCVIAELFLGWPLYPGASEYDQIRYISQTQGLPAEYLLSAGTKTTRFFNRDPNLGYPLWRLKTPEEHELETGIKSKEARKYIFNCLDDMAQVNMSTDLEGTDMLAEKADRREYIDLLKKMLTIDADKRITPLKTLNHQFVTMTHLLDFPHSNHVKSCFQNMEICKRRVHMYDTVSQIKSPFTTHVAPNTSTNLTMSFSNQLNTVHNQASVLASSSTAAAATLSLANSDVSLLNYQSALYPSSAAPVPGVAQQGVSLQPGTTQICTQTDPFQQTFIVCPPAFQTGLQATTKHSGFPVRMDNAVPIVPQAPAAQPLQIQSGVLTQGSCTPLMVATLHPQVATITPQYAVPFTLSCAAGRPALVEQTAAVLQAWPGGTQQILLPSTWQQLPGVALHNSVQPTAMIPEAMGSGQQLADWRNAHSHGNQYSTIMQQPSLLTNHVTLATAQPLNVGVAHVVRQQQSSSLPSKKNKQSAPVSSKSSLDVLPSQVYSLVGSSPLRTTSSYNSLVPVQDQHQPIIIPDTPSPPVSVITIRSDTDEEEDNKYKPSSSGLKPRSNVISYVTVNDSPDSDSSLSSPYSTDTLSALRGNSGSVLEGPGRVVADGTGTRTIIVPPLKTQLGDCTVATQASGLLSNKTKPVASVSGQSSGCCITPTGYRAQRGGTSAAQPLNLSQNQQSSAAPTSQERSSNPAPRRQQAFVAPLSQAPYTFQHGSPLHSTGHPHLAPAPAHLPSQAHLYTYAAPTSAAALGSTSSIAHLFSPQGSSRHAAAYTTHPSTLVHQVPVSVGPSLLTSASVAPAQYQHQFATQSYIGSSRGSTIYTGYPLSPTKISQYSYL
Homeodomain-interacting protein kinase 2, sequence (Q9H2X6 whole entry): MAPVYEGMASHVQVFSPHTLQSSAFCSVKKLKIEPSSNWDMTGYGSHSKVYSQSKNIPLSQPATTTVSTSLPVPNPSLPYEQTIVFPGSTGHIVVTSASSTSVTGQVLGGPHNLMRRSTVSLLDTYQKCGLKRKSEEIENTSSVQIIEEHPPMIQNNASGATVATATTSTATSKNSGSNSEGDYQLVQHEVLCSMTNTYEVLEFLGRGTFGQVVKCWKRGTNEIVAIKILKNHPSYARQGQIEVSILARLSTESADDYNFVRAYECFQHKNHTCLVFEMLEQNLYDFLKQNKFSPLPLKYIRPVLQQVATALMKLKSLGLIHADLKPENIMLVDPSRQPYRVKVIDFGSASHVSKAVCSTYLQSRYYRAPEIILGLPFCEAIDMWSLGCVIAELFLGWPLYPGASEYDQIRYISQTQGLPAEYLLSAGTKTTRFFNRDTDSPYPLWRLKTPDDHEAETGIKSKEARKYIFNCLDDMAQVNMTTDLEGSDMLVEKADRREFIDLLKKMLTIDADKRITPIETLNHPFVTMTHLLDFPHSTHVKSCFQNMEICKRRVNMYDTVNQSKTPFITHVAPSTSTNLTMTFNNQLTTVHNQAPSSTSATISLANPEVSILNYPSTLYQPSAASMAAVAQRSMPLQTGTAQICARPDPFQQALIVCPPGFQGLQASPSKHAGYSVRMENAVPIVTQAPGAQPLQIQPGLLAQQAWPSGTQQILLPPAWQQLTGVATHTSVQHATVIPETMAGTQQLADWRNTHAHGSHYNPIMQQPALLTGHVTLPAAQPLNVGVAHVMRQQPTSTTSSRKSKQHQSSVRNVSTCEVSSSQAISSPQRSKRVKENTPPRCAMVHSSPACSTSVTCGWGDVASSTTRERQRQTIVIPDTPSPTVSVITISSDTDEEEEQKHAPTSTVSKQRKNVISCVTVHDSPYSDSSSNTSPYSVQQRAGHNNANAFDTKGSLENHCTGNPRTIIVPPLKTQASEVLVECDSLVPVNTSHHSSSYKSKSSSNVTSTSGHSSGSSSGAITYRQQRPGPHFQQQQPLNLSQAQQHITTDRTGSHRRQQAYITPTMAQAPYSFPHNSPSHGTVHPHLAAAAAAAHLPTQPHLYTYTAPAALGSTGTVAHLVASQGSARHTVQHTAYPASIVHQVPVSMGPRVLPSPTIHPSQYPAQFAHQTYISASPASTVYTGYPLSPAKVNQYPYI

Molecule `CC(=O)Nc1cc(Nc2cc(NC3CC3)n3ncc(C#N)c3n2)ccc1C` has an Activity [1] of 38%, an Activity [2] of 18% and an inhibition in vivo at 10 mg/kg [3] of 28%. For the same molecule, the Activity [4] was 21%, the inhibition (Mus musculus [5]) was “Active” and the Activity [6] was 39%. The Activity [7] was 43%, the GI50 (HCT-116) was 81 nM and the Activity [8] was 43%. The IC50 [9] was 150 nM, the inhibition in vivo at 5 mg/kg [10] was 37% and the fraction unbound at 10 µM [11] was 0.08. For the same molecule, the inhibition (Mus musculus [12]) was “Active”, the IC50 [13] was 70 nM and the logD at 5 h (physchem) was 2.4. For the same molecule, the microsomal CLint [14] was 15 µL/min/mg, the Activity [15] was 22% and the solubility at 24 h [16] was 8 µM (≈ 2.89 µg/mL). For the same molecule, the IC50 [17] was 7200 nM, the inhibition (Mus musculus [18]) was “inactive” and the IC50 [19] was 2600 nM. It also gave an IC50 [20] of 40 nM and a half-life [21] of 2.6 h.
`CC(=O)Nc1cc(Nc2cc(NC3CC3)n3nccc3n2)ccc1C` showed an IC50 (cells) greater than 3300 nM and an IC50 [22] of 270 nM.
In the case of `CC(=O)Nc1cc(Nc2cc(Nc3ccn(CCN4CCCC4)n3)n3ncc(C#N)c3n2)ccc1C`, the Cmax [23] is reported as less than 100 nM, the GI50 (HCT-116) is reported as 100 nM and the efflux ratio (MDR1 [24]) is reported as 100. The IC50 [25] was less than 3 nM, the Papp A→B (MDR1 [26]) was 0.2 ×10⁻⁶ cm/s and the logD at 5 h (physchem) was 2.5. For the same molecule, the microsomal CLint [14] was 65 µL/min/mg and the solubility at 24 h [16] was 3 µM (≈ 1.45 µg/mL).
`CC(=O)Nc1cc(Nc2cc(NC3COC3)n3ncc(C#N)c3n2)ccc1C1CC1` showed a GI50 (HCT-116) of 59 nM, an IC50 [25] of less than 3 nM and a fraction unbound at 10 µM [11] of 0.2. The logD at 5 h (physchem) was 2.2, the microsomal CLint [14] was less than 4 µL/min/mg and the solubility at 24 h [16] was 11 µM (≈ 4.44 µg/mL). It also gave an IC50 (cells) of 6 nM, a CL/F [27] of 23 mL/min/kg and an IC50 [28] greater than 33000 nM. It also gave a half-life [21] of 1.4 h and a bioavailability [29] of 47%.
